Data reported in ChEMBL document CHEMBL1136943, “Nocathiacin analogs: Synthesis and antibacterial activity of novel water-soluble amides” (Bioorg Med Chem Lett, 2009).
≈ marks a conversion by molar mass, not a printed value.

Tests used:
Staphylococcus aureus [1] = test: Antibacterial activity against Staphylococcus aureus infected in mouse model assessed as reduction of >= 2 log 10 cfu kidney burden; type: functional
Method in brief: (§1)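 Systemic S. aureus infection mouse model (SATOA). Compounds were given iv; […]. Kidney bacterial burden (cfu) was compared with untreated control. ED99 is the dose giving a reduction of at least 2 log10 cfu in kidney burden.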

Streptococcus pneumoniae = test: Antibacterial activity against Streptococcus pneumoniae CL2883 in liquid culture by turbidity method; type: functional
Method in brief: (§2)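 MIC is the lowest concentration giving 100% inhibition of bacterial growth in liquid culture, read by turbidity.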

[2] = molecular target: T1, Type-2 angiotensin II receptor (Homo sapiens, UniProt P50052); test: Inhibition of AT2 receptor
T1 sequence (P50052 whole entry): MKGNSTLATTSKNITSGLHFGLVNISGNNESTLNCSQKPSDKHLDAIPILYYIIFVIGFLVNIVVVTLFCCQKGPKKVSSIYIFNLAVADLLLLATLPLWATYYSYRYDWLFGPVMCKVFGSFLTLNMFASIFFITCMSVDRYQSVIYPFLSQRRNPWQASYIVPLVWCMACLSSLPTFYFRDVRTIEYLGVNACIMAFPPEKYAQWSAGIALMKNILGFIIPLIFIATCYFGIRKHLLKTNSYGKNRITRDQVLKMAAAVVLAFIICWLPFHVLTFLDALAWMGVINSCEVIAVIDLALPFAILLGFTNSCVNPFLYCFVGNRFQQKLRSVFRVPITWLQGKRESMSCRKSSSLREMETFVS
Method in brief: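 AT2 IC50 derived from four dose levels per compound, following a published protocol.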

Staphylococcus aureus [3] = test: Antibacterial activity against Staphylococcus aureus infected in mouse model assessed as reduction of kidney burden iv relative to control
Enterococcus faecalis = test: Antibacterial activity against Enterococcus faecalis C21560 in liquid culture by turbidity method; type: functional; method in brief: as §2
Staphylococcus aureus [4] = test: Antibacterial activity against Staphylococcus aureus MB2865 in liquid culture by turbidity method; type: functional; method in brief: as §2
Staphylococcus aureus [5] = test: Antibacterial activity against Staphylococcus aureus infected in mouse model assessed as reduction of kidney burden at 0.5 mg/kg, iv relative to control; type: functional; method in brief: as §1

Row | Structure (SMILES) | ED99 (Staphylococcus aureus [1]) | MIC (Streptococcus pneumoniae) | IC50 [2] | Activity (Staphylococcus aureus [3]) | MIC (Enterococcus faecalis) | MIC (Staphylococcus aureus [4]) | Activity (Staphylococcus aureus [5])
1 | CO/C(C)=C1/NC(=O)[C@H]([C@@H](C)O)NC(=O)c2csc(n2)-c2cc(O)c(-c3nc(C(=O)NCCCN4CCOCC4)cs3)nc2-c2csc(n2)[C@@H]2COC(=O)c3c4c5c(cccc5n3O)COC(=O)[C@@H](O[C@H]3C[C@](C)(O)[C@H](N(C)C)[C@H](C)O3)[C@@H](OC4)[C@H](NC(=O)c3csc1n3)c1nc(cs1)C(=O)N2 | 0.24 mg/kg | 0.007 µg/mL (≈ 4.68 nM) | 260 nM | 4.68 | 0.016 µg/mL (≈ 10.7 nM) | 0.011 µg/mL (≈ 7.35 nM) | –
2 | CO/C(C)=C1/NC(=O)[C@H]([C@@H](C)O)NC(=O)c2csc(n2)-c2cc(O)c(-c3nc(C(=O)NCCCN4CCN(C)CC4)cs3)nc2-c2csc(n2)[C@@H]2COC(=O)c3c4c5c(cccc5n3O)COC(=O)[C@@H](O[C@H]3C[C@](C)(O)[C@H](N(C)C)[C@H](C)O3)[C@@H](OC4)[C@H](NC(=O)c3csc1n3)c1nc(cs1)C(=O)N2 | 0.13 mg/kg | 0.00095 µg/mL (≈ 0.63 nM) | < 10 nM | – | 0.12 µg/mL (≈ 79.5 nM) | 0.015 µg/mL (≈ 9.94 nM) | 5.8
